As a reminder, the IC50 is the point on the concentration scale where inhibition reaches its midpoint. Lower therefore signals greater potency.

This is an account of results in BindingDB's records for doi:10.1021/np300764u (Heinrich-Heine University, 2013).

Experiment [1] deals with Receptor tyrosine-protein kinase erbB-2 (Homo sapiens, UniProt P04626). The experiment is described as follows: Inhibition of ERBB2 (unknown origin). An outline of the steps:
(§1)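 Biochemical (cell-free) assay within a panel of 24 protein kinases. Results reported as IC50 values. Procedure as described in earlier work.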

The target in another experiment is T1, Ephrin type-B receptor 4 (Homo sapiens, UniProt P54760).
T1 sequence (P54760 whole entry): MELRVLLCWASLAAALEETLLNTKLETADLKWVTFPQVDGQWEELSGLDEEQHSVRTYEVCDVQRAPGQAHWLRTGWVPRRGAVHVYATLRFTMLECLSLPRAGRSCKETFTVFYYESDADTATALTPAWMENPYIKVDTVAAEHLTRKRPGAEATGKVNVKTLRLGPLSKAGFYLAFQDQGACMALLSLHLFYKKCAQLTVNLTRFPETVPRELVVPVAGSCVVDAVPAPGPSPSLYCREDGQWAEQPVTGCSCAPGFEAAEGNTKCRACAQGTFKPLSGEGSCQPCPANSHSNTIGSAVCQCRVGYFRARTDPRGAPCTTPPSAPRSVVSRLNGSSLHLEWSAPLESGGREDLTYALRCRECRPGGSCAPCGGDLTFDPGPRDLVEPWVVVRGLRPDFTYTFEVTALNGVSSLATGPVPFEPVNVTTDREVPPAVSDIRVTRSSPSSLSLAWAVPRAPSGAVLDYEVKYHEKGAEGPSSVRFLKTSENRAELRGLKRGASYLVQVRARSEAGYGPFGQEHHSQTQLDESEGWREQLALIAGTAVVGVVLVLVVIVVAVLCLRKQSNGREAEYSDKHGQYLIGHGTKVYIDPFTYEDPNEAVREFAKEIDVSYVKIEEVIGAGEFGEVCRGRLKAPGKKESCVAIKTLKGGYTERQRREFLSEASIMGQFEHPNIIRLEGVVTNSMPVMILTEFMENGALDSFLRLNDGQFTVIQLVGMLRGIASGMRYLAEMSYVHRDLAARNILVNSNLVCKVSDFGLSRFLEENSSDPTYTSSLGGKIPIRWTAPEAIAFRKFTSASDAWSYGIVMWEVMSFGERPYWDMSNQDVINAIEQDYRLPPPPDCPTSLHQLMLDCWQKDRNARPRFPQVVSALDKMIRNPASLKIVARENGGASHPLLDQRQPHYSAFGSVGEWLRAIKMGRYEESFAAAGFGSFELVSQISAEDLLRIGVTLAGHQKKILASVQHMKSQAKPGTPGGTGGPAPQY
The experiment is described as follows: Inhibition of EPHB4 (unknown origin). The method in brief: as §1

Receptor tyrosine-protein kinase erbB-2, sequence (P04626 whole entry): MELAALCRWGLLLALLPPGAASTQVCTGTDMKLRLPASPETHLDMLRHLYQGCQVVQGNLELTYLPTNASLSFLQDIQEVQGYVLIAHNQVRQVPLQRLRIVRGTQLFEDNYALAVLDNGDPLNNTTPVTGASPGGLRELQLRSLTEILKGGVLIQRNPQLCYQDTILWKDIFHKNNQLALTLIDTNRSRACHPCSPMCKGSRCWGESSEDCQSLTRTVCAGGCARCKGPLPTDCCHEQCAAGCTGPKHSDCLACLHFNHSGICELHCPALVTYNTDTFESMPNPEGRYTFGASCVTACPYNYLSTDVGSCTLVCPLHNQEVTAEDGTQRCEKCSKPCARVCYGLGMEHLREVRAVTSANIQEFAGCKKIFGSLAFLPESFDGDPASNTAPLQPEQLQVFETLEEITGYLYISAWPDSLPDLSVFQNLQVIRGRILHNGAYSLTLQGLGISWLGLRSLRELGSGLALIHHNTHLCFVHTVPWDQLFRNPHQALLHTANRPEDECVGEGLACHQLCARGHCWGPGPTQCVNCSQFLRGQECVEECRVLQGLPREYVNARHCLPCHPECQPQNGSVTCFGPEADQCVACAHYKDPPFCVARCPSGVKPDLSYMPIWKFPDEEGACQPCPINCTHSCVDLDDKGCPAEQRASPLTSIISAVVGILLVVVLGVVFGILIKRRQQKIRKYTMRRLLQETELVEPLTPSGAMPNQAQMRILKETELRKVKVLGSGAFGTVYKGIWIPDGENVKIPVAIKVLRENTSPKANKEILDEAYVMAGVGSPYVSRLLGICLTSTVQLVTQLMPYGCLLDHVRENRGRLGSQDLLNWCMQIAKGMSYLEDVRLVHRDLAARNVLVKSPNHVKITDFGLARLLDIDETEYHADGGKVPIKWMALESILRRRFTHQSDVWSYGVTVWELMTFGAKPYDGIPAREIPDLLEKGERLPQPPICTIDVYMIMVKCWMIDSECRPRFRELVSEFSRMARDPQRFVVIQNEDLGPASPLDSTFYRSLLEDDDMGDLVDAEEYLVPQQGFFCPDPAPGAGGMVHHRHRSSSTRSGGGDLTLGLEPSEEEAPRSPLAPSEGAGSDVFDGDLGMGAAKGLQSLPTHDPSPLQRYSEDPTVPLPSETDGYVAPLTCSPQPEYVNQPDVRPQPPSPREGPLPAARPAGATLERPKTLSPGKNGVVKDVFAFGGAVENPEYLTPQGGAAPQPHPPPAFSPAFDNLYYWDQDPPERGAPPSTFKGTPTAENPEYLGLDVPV

As to `O=NC(Cc1cc(Br)c(O)c(-c2cc(CC(N=O)C(=O)NCCc3ccc(O)c(Br)c3)cc(Br)c2O)c1)C(=O)NCCc1ccc(O)c(Br)c1` (stereo not drawn) [BASTADIN 3], half-maximal inhibition in experiment [1] (IC50) was put at 2.1 µM. With `O=NC(Cc1cc(Br)c(O)c(Oc2ccc(CCNC(=O)C(Cc3cc(Br)c(O)c(-c4cc(CC(N=O)C(=O)NCCc5ccc(O)c(Br)c5)cc(Br)c4O)c3)N=O)cc2Br)c1)C(=O)NCCc1ccc(O)c(Br)c1` (stereo not drawn) [Sesquibastadin 1], the IC50 in experiment [1] is 2.1 µM; at Ephrin type-B receptor 4, 3.4 µM.
